Rows were chosen to be rich in hits. Some 3% of all compounds tested hit in one or more screens of this group.
SENP6 inh: SENP6 protease inhibition. Recombinant SENP6 catalytic domain, aminoluciferin luminescence. inhibition, % at 10 µM. Q9GZR1. AID 2599. 1.8% of 330,000 active;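 active means inhibition above about 50% at the single tested dose, limit read from the data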;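 further: plate controls were DMSO wells with enzyme for no effect and DMSO wells lacking enzyme for full effect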
Target sequence (Q9GZR1 628-1112 limits assumed): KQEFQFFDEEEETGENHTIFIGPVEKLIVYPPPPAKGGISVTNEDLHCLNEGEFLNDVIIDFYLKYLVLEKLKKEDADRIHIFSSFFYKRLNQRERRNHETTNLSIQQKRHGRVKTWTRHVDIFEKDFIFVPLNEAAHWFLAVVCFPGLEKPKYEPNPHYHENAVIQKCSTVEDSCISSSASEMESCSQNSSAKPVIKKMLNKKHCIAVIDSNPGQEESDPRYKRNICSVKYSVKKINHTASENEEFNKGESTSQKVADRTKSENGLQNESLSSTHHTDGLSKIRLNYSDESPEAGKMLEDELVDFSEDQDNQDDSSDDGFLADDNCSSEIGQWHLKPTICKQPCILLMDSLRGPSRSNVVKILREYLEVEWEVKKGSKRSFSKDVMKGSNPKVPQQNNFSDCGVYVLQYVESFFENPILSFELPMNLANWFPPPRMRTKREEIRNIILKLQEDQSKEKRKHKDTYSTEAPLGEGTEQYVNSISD
SENP7 inh: blocks the human protease SENP7. inhibition, % at 5 µM. Q9BQF6. recombinant SENP7, Z-RLRGG-aminoluciferin luminescence, 40 min. 1.5% of 330,000 active;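 active means inhibition above about 50% at the single test dose, limit read from the data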;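 further: plate controls were DMSO with enzyme for no effect and no enzyme buffer wells for full effect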
Apaf-1 inh: blocks human Apaf-1 apoptosome activity. O14727. reconstituted apoptosome caspase-3 activity, DEVD-Rh110 fluorescence. inhibition, % at 20 µM. 0.71% of 330,000 active; active means inhibition of at least 40% at 20 µM;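 further: plate controls were DMSO wells for no effect and DEVD-CHO caspase inhibitor wells for full effect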
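detection = Rh110 fluorescence intensity | test system = biochemical Apaf-1 apoptosome reconstitution | also added = cytochrome c and DEVD-Rh110 substrate | schedule = 30 min plus 50 min, RT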
SENP8 block-1: blocks human SENP8 cleavage of Nedd8 substrate | AID 602440 | recombinant SENP8, Nedd8 substrate fluorescence | 0.64% of 360,000 active | inhibition, % at 20 µM; in the data active means inhibition mostly above about 40%, no sharp cut-off; inactive means mostly below about 27%
Target sequence (Q96LD8 whole entry, looked up): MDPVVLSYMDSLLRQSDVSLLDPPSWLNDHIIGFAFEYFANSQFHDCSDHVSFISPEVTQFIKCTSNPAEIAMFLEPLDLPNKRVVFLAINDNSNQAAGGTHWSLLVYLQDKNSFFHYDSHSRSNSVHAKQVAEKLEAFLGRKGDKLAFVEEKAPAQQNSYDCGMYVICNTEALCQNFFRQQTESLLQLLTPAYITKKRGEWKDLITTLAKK
SENP8 block-2: inhibitors of human SENP8 protease; purified SENP8, Z-RLRGG-aminoluciferin cleavage, luminescence; inhibition, % at 10 µM; 1.2% of 330,000 active; in the data active means inhibition above about 50%
UBC13 inh: blocks human UBC13 polyubiquitin chain formation. P61088. TR-FRET. inhibition, % at 20 µM. 0.47% of 330,000 active; in the data active means inhibition above about 45%, passing the limit was not always enough
SENP8 conf: human SENP8 inhibition, confirmed; shares compounds with SENP7 inh; Recombinant SENP8, Z-RLRGG-aminoluciferin luminescence, 60 min; inhibition, % at 12.5 µM; 40% of 6,200 active; AID 488912;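 active means mean inhibition across replicates above about 50%, limit read from the data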
SENP6 conf: confirmation of human SENP6 protease inhibitors; recombinant SENP6, Z-RLRGG-aminoluciferin luminescence; inhibition, % at 12.5 µM; 58% of 6,200 active; shares compounds with SENP7 inh
SENP7 confirm: human SENP7 inhibition, confirmed; shares compounds with SENP7 inh; recombinant SENP7, Z-RLRGG-aminoluciferin luminescence, 40 min; inhibition, % at 12.5 µM; 69% of 6,200 active; AID 488917
Casp3 select: caspase-3 inhibition (SENP selectivity assay); purified caspase-3, Z-DEVD-aminoluciferin luminescence, 60 min; shares compounds with SENP7 inh; AID 488918; 60% of 6,200 active; inhibition, % at 12.5 µM;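 active means mean inhibition above about 50%, limit read from the data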;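 further: plate controls were enzyme with DMSO for no effect and wells without caspase-3 for full effect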
SENP luc ctr: luminescence interference (SENP counter-screen); shares compounds with SENP7 inh; Pre-incubated SENP8/Z-RLRGG-aminoluciferin, luciferase luminescence interference; inhibition, % at 12.5 µM; 39% of 6,200 active; AID 488919;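 active means mean inhibition above about 50% when retested at one dose, limit read from the data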;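 further: plate controls were DMSO wells with completed reaction for no effect and substrate without enzyme for full effect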
An asterisk follows results filed as active; i = inactive; x = no result shown.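 How the source made its calls, unless noted: active means mean inhibition above about 50% in the one-dose retest (limit read from the data); inactive means the rest.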

SMILES | SENP6 inh | SENP7 inh | Apaf-1 inh | SENP8 block-1 | SENP8 block-2 | UBC13 inh | SENP8 conf | SENP6 conf | SENP7 confirm | Casp3 select | SENP luc ctr
CCN(CC)CCOC(=O)c1cccc2c1-c1ccccc1C2O (centres undefined) | 3 | 11 | 4 | -133 | 1 | 6 | x | x | x | x | x
COc1cccc(C(=O)Oc2ccc(/C=N/Nc3ccc(C(=O)O)cc3)cc2OC)c1 | 52* | 4 | 0 | -121 | 31 | -19 | 57* | 50 | 66* | 13 | 34
Cc1ccc(-n2c(SCC(=O)OC(C)C)nnc2-c2ccccn2)cc1 | -2 | 2 | 6 | 35 | 2 | 7 | x | x | x | x | x
Cc1ccc(Nc2nc3ccccc3o2)cc1F | 88* | 87* | 7 | 16 | 78* | 10 | 57* | 81* | 98* | 75* | 48
CC1=CC(c2ccc(Cl)cc2)n2nc(NC(=O)CCC(=O)O)nc2N1 (centres undefined) | -8 | 7 | -14 | -433 | 0 | 8 | x | x | x | x | x
CCNC(=S)NNC(=O)c1cc(-c2cccnc2)nc2ccccc12 | -36 | -17 | -3 | -142 | -24 | -4 | x | x | x | x | x
C/C(=C\c1ccc2c(c1)OCO2)C(=O)c1c(C)cc(C)[nH]c1=O | 1 | -8 | 2 | 10 | -4 | -16 | x | x | x | x | x
CCSc1nn2c(=O)c3ccccc3nc2s1 | 58* | 30 | -5 | 17 | 24 | 6 | 39 | 36 | 70* | 76* | 47
O=C(Nc1nnc(CCc2ccccc2)s1)c1ccccc1F | 51* | 40 | 7 | 11 | 3 | -4 | 36 | 33 | 58* | 48 | 6
Cc1snc2sc(C(=O)c3ccc(Br)cc3)c(N)c12 | -15 | -7 | 6 | 25 | 6 | -4 | x | x | x | x | x
Cc1c(C(=O)NC2=NCCS2)oc2ccccc12 | 86* | 86* | -18 | 11 | 70* | 2 | 81* | 83* | 98* | 93* | 87*
Cc1nc(-c2ccc(NC(=O)c3ccccc3)cc2)cs1 | 97* | 97* | 1 | 4 | 94* | 4 | 87* | 97* | 101* | 96* | 83*
Clc1ccc(-c2nc(-c3cnccn3)no2)cc1 | 96* | 98* | -15 | 16 | 90* | 5 | 90* | 93* | 101* | 97* | 56*
COc1cccc(/C=C2/SC(=O)N(C)C2=O)c1OCc1ccc(C(=O)O)cc1 | -4 | 0 | 1 | -150 | -5 | -7 | x | x | x | x | x
CC(=O)Nc1ccc(/C=C2\CCc3ccccc3C2=O)cc1 | 56* | 44 | 7 | 10 | 34 | 10 | 40 | 46 | 34 | 20 | 18
O=C(Cc1cccs1)Nc1ccc(F)c(F)c1 | -22 | 2 | -17 | 1 | -1 | 2 | x | x | x | x | x
COc1ccc(-c2c(-c3cc(OC)cc(OC)c3)n(C)c3ccc(-c4ccc(S(N)(=O)=O)cc4)cc23)cc1 | 4 | 6 | -12 | i | 0 | 14 | x | x | x | x | x
O=[N+]([O-])c1ccc2nc(-c3ccc(Cl)cc3)[nH]c2c1 | 75* | 63* | 8 | -385 | 54* | -19 | 68* | 72* | 87* | 50* | 49
CCN1CCN(CCNC(=O)Cn2c(=O)c3cccn3c3ccc(F)cc32)CC1 | 5 | 1 | 1 | -3 | 8 | -1 | x | x | x | x | x
CCOc1ccc(NC(=O)c2nn(C)cc2Br)cc1 | 24 | 21 | -8 | 2 | -5 | 8 | x | x | x | x | x
Cc1ccccc1C(=O)N1CCN(c2ccc([N+](=O)[O-])c(N3CCOCC3)c2)CC1 | -17 | -1 | -1 | 29 | -2 | -20 | x | x | x | x | x
Cc1cc(NC(=O)c2ccc3c(c2)OCO3)ccc1NC(=O)c1ccccc1 | 85* | 92* | -1 | 7 | 61* | 8 | -25 | 32 | 30 | 7 | -3
O=C(Nc1ccc(Cl)cc1)Nc1ccccc1C(=O)NCc1ccco1 | 91* | 96* | -9 | -115 | 84* | 9 | 80* | 81* | 99* | 78* | 78*
CCN(CC)C(=O)c1c(-c2ccccc2)oc2ccc(O)cc12 | -3 | -15 | 9 | -184 | -14 | -2 | x | x | x | x | x
COC(=O)c1c(NC(=O)Cc2cccs2)sc2c1CCC(C)C2 (centres undefined) | 0 | 4 | 14 | -21 | 2 | 4 | x | x | x | x | x
SMILES | SENP6 inh | SENP7 inh | Apaf-1 inh | SENP8 block-1 | SENP8 block-2 | UBC13 inh | SENP8 conf | SENP6 conf | SENP7 confirm | Casp3 select | SENP luc ctr
CCOc1cccc(/C=C/c2ccc3cccc(O)c3n2)c1O | 48 | 64* | 14 | -76 | 55* | -27 | 0 | 59* | 85* | x | 17
O=C(/C=C/c1ccccc1)Nc1sc2c(c1C(=O)O)CCC2 | -5 | 7 | -20 | 0 | 69* | -11 | -5 | 74* | 90* | 73* | 81*
O=C(OCc1cc(Cl)ccc1OC(F)F)c1cncc(Br)c1 | -2 | 5 | 8 | 8 | 2 | 11 | x | x | x | x | x
CCOC(=O)CCS(=O)(=O)c1ccc(-c2ccc(S(=O)(=O)CCC(=O)OCC)cc2)cc1 | -20 | 58* | -6 | 3 | 6 | 2 | 3 | 3 | -2 | -2 | -1
CCOc1ccc(/C=C2\CCC(C3CCCC3)C2=O)cc1 (centres undefined) | 11 | 71* | 6 | 11 | 31 | 2 | 16 | 18 | 15 | 36 | 4
O=C1/C(=C/Nc2cccc([N+](=O)[O-])c2)CCc2ccccc21 | 19 | 29 | -17 | -126 | 61* | -11 | 2 | 81* | 92* | 60* | 24
Clc1ccc(SCc2nc3ccccc3[nH]2)cc1 | 40 | 44 | -16 | -6 | 26 | 13 | x | x | x | x | x
CCOc1ccc(/C=N/NC(=O)c2[nH]ncc2Br)c(O)c1 | 99* | 102* | 9 | -7 | 98* | -5 | 99* | 100* | 103* | 99* | 52*
CCCC(=O)Nc1ccc(C2C(=O)c3ccccc3C2=O)cc1 | 75* | -4 | -1 | 4 | 56* | -33 | 38 | 80* | 94* | 93* | 80*
CC(=O)Nc1ccc(S(=O)(=O)Nc2ccc(S(=O)(=O)Nc3nccs3)cc2)cc1 | -8 | -2 | -1 | 1 | 3 | 2 | x | x | x | x | x

Screening results deposited in PubChem by Sanford-Burnham Center for Chemical Genomics.
